The source made the active and inactive calls. The calls are words filed in the database; no cut-off is given here.
Tests used:
[1] = tested on: Hepatitis C virus; test: Antiviral activity against HCV JFH-1 harboring K78E/E2-G451R/NS3-M260K/NS5A-T462I mutant infected in human Huh7.5.1 cells after 2 days by renilla luciferase reporter gene assay; type: functional, organism-based, Hepacivirus hominis; conditions: JFH-1, Huh-7.5.1, 48 h
Outline: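 Renilla luciferase reporter HCVcc (hRluc inserted in NS5A, aa 399/400) came from electroporated Huh7.5.1 supernatant. Virus plus serially diluted compound (top 30 or 6 μM) was added to Huh7.5.1 cells (1×10^4/well) and luminescence read. EC50 is 50% luminescence reduction.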

[2] = tested on: Hepatitis C virus; test: Antiviral activity against EGFP-fused HCV JFH-1 harboring K78E/E2-G451R/NS3-M260K/NS5A-T462I mutation infected in human Huh7.5.1 cells assessed as reduction in viral RNA level after 2 days in presence of telaprevir by qRT-PCR analysis; type: functional, organism-based; conditions: Hepacivirus hominis
Outline: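 Huh7.5.1 cells at 1×10^4/well, grown overnight at 37 °C. HCVcc was mixed with serially diluted compound (top 30 or 6 μM), given alone or with the named drug, and added to the cells. Viral RNA was read by qRT-PCR after 2 days. EC50 is the concentration giving 50% RNA reduction.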

[3] = tested on: Hepatitis C virus; test: Antiviral activity against EGFP-fused HCV JFH-1 harboring K78E/E2-G451R/NS3-M260K/NS5A-T462I mutation infected in human Huh7.5.1 cells assessed as combination index after 2 days in presence of boceprevir by qRT-PCR analysis; type: functional, Hepacivirus hominis
Outline: (§1)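 In HCVcc-infected Huh7.5.1 cells (1×10^4/well, overnight, 37 °C), compound was given at various concentrations alone or with the named approved antiviral. After 2 days HCV RNA was quantified by qRT-PCR to derive the combination index.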

[4] = tested on: Hepatitis C virus; test: Antiviral activity against EGFP-fused HCV JFH-1 harboring K78E/E2-G451R/NS3-M260K/NS5A-T462I mutation infected in human Huh7.5.1 cells assessed as combination index after 2 days in presence of cyclosporin A by qRT-PCR analysis; type: functional, Hepacivirus hominis; outline: as §1
[5] = tested on: Hepatitis C virus; test: Antiviral activity against EGFP-fused HCV JFH-1 harboring K78E/E2-G451R/NS3-M260K/NS5A-T462I mutation infected in human Huh7.5.1 cells assessed as combination index after 2 days in presence of daclatasvir by qRT-PCR analysis; type: functional, Hepacivirus hominis; outline: as §1
[6] = tested on: Hepatitis C virus; test: Antiviral activity against EGFP-fused HCV JFH-1 harboring K78E/E2-G451R/NS3-M260K/NS5A-T462I mutation infected in human Huh7.5.1 cells assessed as combination index after 2 days in presence of telaprevir by qRT-PCR analysis; type: functional, Hepacivirus hominis; outline: as §1
[7] = tested on: Zika virus; test: Antiviral activity against ZIKV infected in human Huh7.5.1 cells assessed as inhibition of viral replication measured after 3 days qRT-PCR analysis; type: functional, organism-based; conditions: Huh-7.5.1, 72 h
Outline: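 Huh7.5.1 cells were infected with DENV II or ZIKV at MOI 0.1 and treated with compound. Viral RNA was quantified by qRT-PCR after 3 days. EC50 is 50% reduction of RNA level.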

[8] = Cytotoxicity against African green monkey Vero cells infected with RSV assessed as decrease in cell viability after 48 hrs by WST1 assay; type: cell-based; conditions: chlorocebus sabaeus
Outline: (§2)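 Cells at 1×10^4/well, cultured overnight at 37 °C, were incubated 48 h with serially diluted compound. Viability was read by WST-1 absorbance (OD450/OD630).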

[9] = Selectivity index, ratio of CC50 for human Huh7.5.1 cells to EC50 for DENV infected in human Huh7.5.1 cells; type: toxicity, cell-based; conditions: read-out: Ratio CC50/EC50
Outline: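 SI from two assays. Antiviral: Huh7.5.1 cells infected with DENV II or ZIKV at MOI 0.1; viral RNA measured by qRT-PCR after 3 days; EC50 taken at 50% RNA reduction. Cytotoxicity: cells seeded at 1×10^4/well, given serially diluted compound for 48 h, then WST-1 absorbance (OD450/OD630) read for CC50.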

[10] = biological target: T1, Sialate O-acetylesterase (Homo sapiens) (UniProt Q9HAT2); test: Binding affinity to SIAE in human Huh7.5.1 cell lysate infected with HCV at 0.1 to 10 uM incubated for 1 hr followed by 10000 mJ/cm2 UV irradiation for 10 mins and subsequent addition of biotin-N3 measured after 1 hr by ABPP Gel-based by LC/MS/MS analysis; type: subcellular
T1 sequence (whole entry): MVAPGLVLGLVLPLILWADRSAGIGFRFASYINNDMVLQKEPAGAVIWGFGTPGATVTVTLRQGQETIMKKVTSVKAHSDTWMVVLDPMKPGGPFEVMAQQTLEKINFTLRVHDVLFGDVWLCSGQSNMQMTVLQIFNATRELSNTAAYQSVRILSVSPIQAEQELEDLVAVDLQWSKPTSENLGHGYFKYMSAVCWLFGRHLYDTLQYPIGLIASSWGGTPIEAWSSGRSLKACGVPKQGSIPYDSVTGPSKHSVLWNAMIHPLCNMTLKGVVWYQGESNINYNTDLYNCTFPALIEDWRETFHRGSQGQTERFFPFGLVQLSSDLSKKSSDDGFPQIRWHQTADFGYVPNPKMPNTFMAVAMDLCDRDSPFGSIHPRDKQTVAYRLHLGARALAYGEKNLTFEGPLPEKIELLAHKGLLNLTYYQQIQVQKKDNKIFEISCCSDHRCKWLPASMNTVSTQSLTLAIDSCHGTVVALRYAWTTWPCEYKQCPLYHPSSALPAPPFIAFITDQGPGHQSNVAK
Outline: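 ABPP: Huh7.5.1 cells HCV-infected 2 days were lysed by sonication in PBS with protease inhibitors (~1.5 mg/ml protein). Photo-probe at 1.0–10.0 μM was UV-crosslinked (350 nm, 10000 mJ/cm2, 10 min), then clicked to biotin-N3 (CuSO4/TBTA/TCEP, 1 h RT). Proteins were precipitated, avidin pull-down, washed with SDS, urea, PBS; LC-MS/MS versus negative-probe, competitor and DMSO groups.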

[11] = biological target: T2, Membrane protein MLC1 (Homo sapiens) (UniProt Q15049); test: Binding affinity to MLC1 in human Huh7.5.1 cell lysate infected with HCV at 0.1 to 10 uM incubated for 1 hr followed by 10000 mJ/cm2 UV irradiation for 10 mins and subsequent addition of biotin-N3 measured after 1 hr by ABPP Gel-based by LC/MS/MS analysis; type: subcellular
T2 sequence (whole entry): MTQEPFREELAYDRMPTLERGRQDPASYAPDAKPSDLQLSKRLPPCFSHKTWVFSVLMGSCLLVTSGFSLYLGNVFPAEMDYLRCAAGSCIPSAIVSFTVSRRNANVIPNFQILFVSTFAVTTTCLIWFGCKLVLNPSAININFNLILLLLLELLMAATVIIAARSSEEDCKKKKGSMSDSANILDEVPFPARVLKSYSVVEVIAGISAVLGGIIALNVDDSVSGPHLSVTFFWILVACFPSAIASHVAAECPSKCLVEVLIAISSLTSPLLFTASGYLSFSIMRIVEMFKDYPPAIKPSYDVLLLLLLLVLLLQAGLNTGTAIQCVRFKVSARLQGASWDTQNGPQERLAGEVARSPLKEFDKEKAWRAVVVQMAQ

[12] = Cytotoxicity against human Caco2 cells infected with MERS-CoV measured after 48 hrs by WST1 assay; type: cell-based, Caco-2; outline: as §2

CCN(CC)c1ccc(Oc2ccc(-c3[nH]c4cccc(F)c4c(=O)c3C)cc2F)cc1
EC50 [1]: 0.004 to 0.007 µM
Activity [2]: Dose-dependent effect
CI [3]: >50
CI [4]: >50
CI [5]: >=10 - 50
CI [6]: >=10 - 50
EC50 [7]: 0.02 µM
CC50 at 48 h [8]: > 2.5 µM
selectivity ratio [9]: > 357
Activity [10]: Active
Activity [11]: Active
CC50 at 48 h [12]: > 2.5 µM
